Experiments:
Format in all cases: cell-based
Conditions in all cases: human gammaherpesvirus 4
Raji [1] = experiment: Inhibition of TPA-induced EBV-early antigen activation in human Raji cells assessed as remaining activity at 100 molar ratio per TPA after 48 hrs by immunofluorescence method relative to TPA
Procedure, shortened: (§1)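 Raji cells (EBV genome-carrying, virus nonproducer) grown in RPMI1640 with 10% FBS; 1 × 10^6 cells incubated 48 h at 37 °C in 1 mL medium with n-butyric acid (4 mmol), TPA (32 pmol) in DMSO, and test compound in 5 μL DMSO at 10, 100, 500 or 1000 mol ratio/TPA. EA-positive cells detected by indirect immunofluorescence with NPC patient serum, ≥500 cells counted; triplicates, expressed relative to butyrate+TPA control (100%).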

Raji [2] = experiment: Inhibition of TPA-induced EBV-early antigen activation in human Raji cells assessed as cell viability at 1000 molar ratio per TPA after 48 hrs by trypan blue staining method
Procedure, shortened: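 Raji cells treated 48 h at 37 °C with n-butyric acid (4 mmol), TPA (32 pmol) and test compound in DMSO at 1000 mol ratio/TPA; viability determined by Trypan Blue staining.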

Raji [3] = experiment: Inhibition of TPA-induced EBV-early antigen activation in human Raji cells after 48 hrs by immunofluorescence method relative to TPA; procedure, shortened: as §1
Raji [4] = experiment: Inhibition of TPA-induced EBV-early antigen activation in human Raji cells at 1000 molar ratio per TPA after 48 hrs by immunofluorescence method relative to TPA; procedure, shortened: as §1
Raji [5] = experiment: Inhibition of TPA-induced EBV-early antigen activation in human Raji cells at 500 molar ratio per TPA after 48 hrs by immunofluorescence method relative to TPA; procedure, shortened: as §1
Raji [6] = experiment: Inhibition of TPA-induced EBV-early antigen activation in human Raji cells at 100 molar ratio per TPA after 48 hrs by immunofluorescence method relative to TPA; procedure, shortened: as §1
Raji [7] = experiment: Inhibition of TPA-induced EBV-early antigen activation in human Raji cells at 10 molar ratio per TPA after 48 hrs by immunofluorescence method relative to TPA; procedure, shortened: as §1

Row | Structure (SMILES) | Activity (Raji [1]) [%] | Cell viability (Raji [2]) [%] | inhibition (Raji [3]) | inhibition (Raji [4]) [%] | inhibition (Raji [5]) [%] | inhibition (Raji [6]) [%] | inhibition (Raji [7]) [%]
1 | CC(=O)O[C@@H]1[C@H](O)[C@@H](C)[C@]23OC(C)(C)[C@H]([C@H](OC(C)=O)[C@H](OC(=O)c4ccccc4)[C@]2(C)[C@H]1OC(=O)c1ccccc1)[C@H]3OC(C)=O | 79.5 | > 60 | Dose-dependent effect |  |  |  | 
2 | CC(=O)O[C@H]1[C@H](OC(=O)c2ccccc2)[C@@]2(C)[C@@H](OC(=O)/C=C/c3ccccc3)C[C@]3(O)C[C@]2(OC3(C)C)[C@@](C)(O)[C@H]1OC(C)=O |  | > 60 | Dose-dependent effect |  |  |  | 
3 | CC(=O)O[C@H]1[C@H](OC(=O)c2ccccc2)C[C@](C)(O)[C@]23OC(C)(C)[C@H](C[C@H](OC(=O)c4ccco4)[C@]12CO)[C@H]3OC(=O)c1ccccc1 | 82.2 | > 60 | Dose-dependent effect |  |  |  | 
4 | CC(=O)O[C@H]1[C@H](OC(=O)c2ccco2)[C@@]2(C)[C@@H](OC(=O)c3ccccc3)C[C@@H]3C[C@]2(OC3(C)C)[C@@](C)(O)[C@H]1OC(C)=O |  | > 60 | Dose-dependent effect |  |  |  | 
5 | CC(=O)O[C@H]1[C@H](OC(=O)c2ccccc2)[C@@]2(C)[C@@H](OC(=O)/C=C/c3ccccc3)C[C@@H]3[C@@H](OC(C)=O)[C@]2(OC3(C)C)[C@@](C)(O)[C@H]1OC(=O)c1cccnc1 |  | > 60 | Dose-dependent effect |  |  |  | 
6 | CC(=O)O[C@H]1[C@H](OC(=O)c2ccccc2)[C@@]2(C)[C@@H](OC(=O)/C=C/c3ccccc3)[C@@H](O)[C@@H]3C[C@]2(OC3(C)C)[C@@](C)(O)[C@H]1OC(C)=O |  | > 60 | Dose-dependent effect |  |  |  | 
7 | CC(=O)O[C@H]1[C@H](OC(=O)c2ccccc2)[C@@]2(C)[C@@H](OC(=O)/C=C/c3ccccc3)[C@@H](O)[C@@H]3[C@@H](O)[C@]2(OC3(C)C)[C@@](C)(O)[C@H]1OC(C)=O | 85 | > 60 | Dose-dependent effect |  |  |  | 
8 | CC(=O)O[C@@H]1[C@H](O)[C@@H](C)[C@]23OC(C)(C)[C@H]([C@H](OC(C)=O)[C@H](OC(=O)c4ccccc4)[C@]2(C)[C@H]1OC(=O)c1ccoc1)[C@H]3OC(C)=O | 87 | > 60 | Dose-dependent effect |  |  |  | 
9 | CC1(C)O[C@]23C[C@H]1C[C@H](OC(=O)c1ccccc1)[C@]2(C)[C@@H](OC(=O)c1ccco1)CC[C@]3(C)O |  | > 60 | Dose-dependent effect |  |  |  | 
10 | CC(=O)O[C@H]1[C@H](OC(=O)c2ccccc2)C[C@](C)(O)[C@]23OC(C)(C)[C@H](C[C@H](OC(=O)c4ccco4)[C@]12C)[C@H]3OC(=O)c1ccccc1 |  | > 60 | Dose-dependent effect |  |  |  | 
11 | CC(=O)O[C@@H]1[C@H](O)[C@@H](C)[C@]23OC(C)(C)[C@H](C[C@H](OC(=O)/C=C/c4ccccc4)[C@]2(C)[C@H]1OC(=O)c1ccccc1)[C@H]3O |  | > 60 | Dose-dependent effect |  |  |  | 
12 | CC(=O)O[C@H]1[C@@H]2C[C@@]3(OC2(C)C)[C@](C)([C@H]1OC(=O)c1ccccc1)[C@@H](OC(=O)c1ccccc1)[C@H](OC(C)=O)[C@H](OC(C)=O)[C@]3(C)O | 79.3 | > 60 | Dose-dependent effect |  |  |  | 
13 | CC(=O)OC[C@]12[C@@H](OC(=O)c3ccco3)C[C@@H]3[C@@H](OC(=O)c4ccccc4)[C@]1(OC3(C)C)[C@@](C)(O)C[C@@H](OC(C)=O)[C@@H]2OC(C)=O | 81.9 | > 60 | Dose-dependent effect |  |  |  | 
14 | CC(=O)O[C@H]1[C@H](OC(=O)c2ccccc2)[C@@]2(C)[C@@H](OC(=O)/C=C/c3ccccc3)[C@@H](O)[C@@H]3[C@@H](OC(C)=O)[C@]2(OC3(C)C)[C@@](C)(O)[C@H]1OC(C)=O | 88.6 | > 60 | Dose-dependent effect |  |  |  | 
15 | CC(=O)O[C@@H]1[C@H](O)[C@@H](C)[C@]23OC(C)(C)[C@H](C[C@H](OC(=O)c4ccccc4)[C@]2(C)[C@H]1OC(=O)c1ccccc1)[C@H]3OC(C)=O | 81 | > 60 | Dose-dependent effect |  |  |  | 
16 | CC(=O)O[C@@H]1[C@H](O)[C@@H](C)[C@]23OC(C)(C)[C@H](C[C@H](OC(=O)/C=C/c4ccccc4)[C@]2(C)[C@H]1OC(=O)c1ccccc1)[C@H]3OC(C)=O |  | > 60 | Dose-dependent effect |  |  |  | 
17 | CC(=O)O[C@@H]1C[C@](C)(O)[C@@]23C[C@@H](C[C@H](OC(=O)/C=C/c4ccccc4)[C@]2(C)[C@H]1OC(=O)c1ccco1)C(C)(C)O3 |  | > 60 | Dose-dependent effect |  |  |  | 
18 | CC(=O)O[C@@H]1C[C@](C)(O)[C@@]23C[C@@H](C[C@H](OC(=O)c4ccccc4)[C@]2(C)[C@H]1OC(=O)c1ccco1)C(C)(C)O3 |  | > 60 | Dose-dependent effect |  |  |  | 
19 | CC(=O)O[C@@H]1[C@H](OC(C)=O)[C@@H](C)[C@@]23C[C@@H](C[C@H](OC(=O)c4ccccc4)[C@]2(C)[C@H]1OC(=O)c1ccco1)C(C)(C)O3 |  | > 60 | Dose-dependent effect |  |  |  | 
20 | CC(=O)O[C@@H]1[C@H](O)[C@@H](C)[C@]23OC(C)(C)[C@H]([C@H](OC(C)=O)[C@H](OC(=O)c4ccccc4)[C@]2(C)[C@H]1OC(=O)c1ccccc1)[C@H]3O | 76.3 | > 60 | Dose-dependent effect | 100 | 69.9 | 23.7 | 2.2
